Source: PMC6061410 (Clinical Drug Investigation, 2018)

Tests used:
[1] = Pharmacokinetics after single and multiple doses, part 1; assay type: in vivo, human; details: for AUCτ,ss,norm / Cmax,ss,norm / AUC0–24,norm / Cmax,norm / AUC(0-t) / AUC / Cmax: gMean (%CV); for AUC: AUCτ,ss; for Tmax: median and range (minimum, maximum)
Procedure, shortened: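 Randomised 3:1 double-blind placebo-controlled groups (9 active, 3 placebo) of healthy young or elderly subjects took 5- or 25-mg tablets. Dosing was a single dose on day 1, QD or BID for 10 days from day 4, and a single dose on day 14. Fasted on days 1 and 14. Blood was sampled through day 23 and urine after first and last doses (QD only). Plasma/urine LC-MS/MS used a seven-point calibration. Geometric mean (%CV) values were reported.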

[2] = Pharmacokinetics of 25-mg single morning or evening dose, part 2; assay type: in vivo, human
Procedure, shortened: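 Open-label two-period crossover in 12 healthy young subjects. Each took single fasted 25-mg doses, morning and evening, separated by a washout of at least 11 days. Blood was sampled pre-dose to 96 h and measured by LC-MS/MS. AUC0–tz, AUC0–∞ and Cmax were given as adjusted gMeans with evening/morning ratio and 90% CI. tmax was given as median (range).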

Effect of food intake = assay type: in vivo, human; details: 25 mg; for Cmax: human, plasma, oral, Cmax at steady state, gMean
Procedure, shortened: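 Healthy young (25 mg, group 2) and elderly (25 mg, group 5) subjects were dosed once daily with tablets. On day 12, group 2 dosed light-fed (standardised ~500 kcal breakfast 30 min pre-dose) and group 5 dosed light-fasted (no food ≥10 h before until 1 h after). Day 12 plasma profiles were compared with day 14 fasted profiles (no food ≥10 h before until 3.5 h after) as gMean ratios.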

Intrinsic solubility = assay type: physicochemical
[3] = cited from earlier work
[4] = elderly, 25 mg QD, multiple dose
[5] = elderly, 50 mg QD, multiple dose
[6] = young subjects, standardised light breakfast

SMILES: C[C@@H](Oc1ccc(S(C)(=O)=O)cc1C(=O)N1C[C@@H]2C[C@]2(c2cc(C(F)(F)F)on2)C1)C(F)(F)F [BI 425809]
- dose proportionality of exposure parameters (Cmax, AUC0–24, Cmax,ss and AUCτ,ss) ([1]; 10 and 25 mg, tablet): dose proportionality was observed
- linearity index ([1]; QD groups): ~1
- time to steady state after the start of multiple dosing ([1]; all treatment groups): 2 to 6 days
- dose proportionality of exposure ([1]; doses of ≥ 50 mg, tablet): clearly less than dose proportional
- AUCτ,ss,norm [1, 4]: 439 (11.6) nmol·h/L/mg
- Cmax,ss,norm [1, 4]: 24.7 (10.9) nmol/L/mg
- AUC0–24,norm ([1]; elderly, 25 mg QD, single dose): 139 (18.5) nmol·h/L/mg
- Cmax,norm ([1]; elderly, 25 mg QD, single dose): 9.4 (18.7) nmol/L/mg
- AUCτ,ss,norm [1, 5]: 278 (30.8) nmol·h/L/mg
- Cmax,ss,norm [1, 5]: 16.0 (25.0) nmol/L/mg
- AUC0–24,norm ([1]; elderly, 50 mg QD, single dose): 112 (17.9) nmol·h/L/mg
- Cmax,norm ([1]; elderly, 50 mg QD, single dose): 7.43 (25.9) nmol/L/mg
- AUC(0-t) ([1]; human, plasma, oral, 10 mg, AUC0–24, young, 10 mg QD, single dose): 1.41 µM·h
- AUC ([1]; human, plasma, oral, 10 mg, young, 10 mg QD, multiple dose): 3.87 µM·h
- Cmax ([1]; human, plasma, oral, 10 mg, Cmax, young, 10 mg QD, single dose): 109 nM
- Tmax ([1]; human, plasma, oral, 10 mg, tmax,ss, young, 10 mg QD, multiple dose): 4.5 h
- AUC(0-t) ([1]; human, plasma, oral, 25 mg, AUC0–24, elderly, 25 mg QD, single dose): 3.46 µM·h
- AUC(0-t) ([1]; human, plasma, oral, 25 mg, AUC0–24, young, 25 mg QD, single dose): 3.72 µM·h
- AUC ([1]; human, plasma, oral, 25 mg, elderly, 25 mg QD, multiple dose): 11 µM·h
- AUC ([1]; human, plasma, oral, 25 mg, young, 25 mg QD, multiple dose): 10.6 µM·h
- Cmax ([1]; human, plasma, oral, 25 mg, Cmax, elderly, 25 mg QD, single dose): 235 nM
- Cmax ([1]; human, plasma, oral, 25 mg, Cmax, young, 25 mg QD, single dose): 278 nM
- Cmax ([1]; human, plasma, oral, 25 mg, Cmax,ss, elderly, 25 mg QD, multiple dose): 618 nM
- Cmax ([1]; human, plasma, oral, 25 mg, Cmax,ss, young, 25 mg QD, multiple dose): 582 nM
- Tmax ([1]; human, plasma, oral, 25 mg, tmax, elderly, 25 mg QD, single dose): 3.5 h
- Tmax ([1]; human, plasma, oral, 25 mg, tmax, young, 25 mg QD, single dose): 4.5 h
- Tmax ([1]; human, plasma, oral, 25 mg, tmax,ss, elderly, 25 mg QD, multiple dose): 3 h
- Tmax ([1]; human, plasma, oral, 25 mg, tmax,ss, young, 25 mg QD, multiple dose): 3.75 h
- AUC(0-t) ([1]; human, plasma, oral, 50 mg, AUC0–24, elderly, 50 mg QD, single dose): 5.62 µM·h
- AUC(0-t) ([1]; human, plasma, oral, 50 mg, AUC0–24, young, 50 mg QD, single dose): 6.02 µM·h
- AUC ([1]; human, plasma, oral, 50 mg, elderly, 50 mg QD, multiple dose): 13.9 µM·h
- AUC ([1]; human, plasma, oral, 50 mg, young, 50 mg QD, multiple dose): 14.2 µM·h
- Cmax ([1]; human, plasma, oral, 50 mg, Cmax, elderly, 50 mg QD, single dose): 371 nM
- Cmax ([1]; human, plasma, oral, 50 mg, Cmax, young, 50 mg QD, single dose): 397 nM
- Cmax ([1]; human, plasma, oral, 50 mg, Cmax,ss, elderly, 50 mg QD, multiple dose): 802 nM
- Cmax ([1]; human, plasma, oral, 50 mg, Cmax,ss, young, 50 mg QD, multiple dose): 800 nM
- Tmax ([1]; human, plasma, oral, 50 mg, tmax, elderly, 50 mg QD, single dose): 4.5 h
- Tmax ([1]; human, plasma, oral, 50 mg, tmax, young, 50 mg QD, single dose): 4.5 h
- Tmax ([1]; human, plasma, oral, 50 mg, tmax,ss, elderly, 50 mg QD, multiple dose): 4.5 h
- Tmax ([1]; human, plasma, oral, 50 mg, tmax,ss, young, 50 mg QD, multiple dose): 3.5 h
- AUC(0-t) ([1]; human, plasma, oral, 75 mg, AUC0–24, young, 75 mg BID, single dose, fed): 12 µM·h
- AUC(0-t) ([1]; human, plasma, oral, 75 mg, AUC0–24, young, 75 mg QD, single dose, fasted): 7.17 µM·h
- AUC ([1]; human, plasma, oral, 75 mg, young, 75 mg QD, multiple dose): 16.5 µM·h
- Cmax ([1]; human, plasma, oral, 75 mg, Cmax, young, 75 mg BID, single dose, fed): 884 nM
- Cmax ([1]; human, plasma, oral, 75 mg, Cmax, young, 75 mg QD, single dose, fasted): 451 nM
- Cmax ([1]; human, plasma, oral, 75 mg, Cmax,ss, young, 75 mg QD, multiple dose): 1020 nM
- Tmax ([1]; human, plasma, oral, 75 mg, tmax, young, 75 mg BID, single dose): 4.02 h
- Tmax ([1]; human, plasma, oral, 75 mg, tmax,ss, young, 75 mg BID, multiple dose, tmax,22 given): 3.5 h
- Tmax ([1]; human, plasma, oral, 75 mg, tmax,ss, young, 75 mg QD, multiple dose): 4.5 h
- exposure multiple (AUC0–24 and Cmax), 75-mg BID dose group vs 25-mg dose group ([1]; in vivo): 3.2 fold
- increase in AUCτ,ss, 75 mg BID vs. 75 mg QD ([1]; multiple dosing): 14%
- increase in Cmax,ss, 75 mg BID vs. 75 mg QD ([1]; multiple dosing): 90%
- Cmax ([1]; read-out: Cmax,ss, young, 10 mg QD, multiple dose): 221 nM
- AUCτ,ss,norm ([1]; young, 10 mg QD, multiple dose): 387 (22.2) nmol·h/L/mg
- Cmax,ss,norm ([1]; young, 10 mg QD, multiple dose): 22.1 (19.5) nmol/L/mg
- AUC0–24,norm ([1]; young, 10 mg QD, single dose): 141 (20.1) nmol·h/L/mg
- Cmax,norm ([1]; young, 10 mg QD, single dose): 10.9 (19.0) nmol/L/mg
- AUCτ,ss,norm ([1]; young, 25 mg QD, multiple dose): 425 (31.7) nmol·h/L/mg
- Cmax,ss,norm ([1]; young, 25 mg QD, multiple dose): 23.3 (27.6) nmol/L/mg
- AUC0–24,norm ([1]; young, 25 mg QD, single dose): 149 (18.2) nmol·h/L/mg
- Cmax,norm ([1]; young, 25 mg QD, single dose): 11.1 (19.7) nmol/L/mg
- AUCτ,ss,norm ([1]; young, 50 mg QD, multiple dose): 285 (29.4) nmol·h/L/mg
- Cmax,ss,norm ([1]; young, 50 mg QD, multiple dose): 16.0 (26.3) nmol/L/mg
- AUC0–24,norm ([1]; young, 50 mg QD, single dose): 120 (24.4) nmol·h/L/mg
- Cmax,norm ([1]; young, 50 mg QD, single dose): 7.95 (28.7) nmol/L/mg
- AUCτ,ss,norm ([1]; young, 75 mg BID, multiple dose, AUCτ,22,norm given): 251 (20.2) nmol·h/L/mg
- Cmax,ss,norm ([1]; young, 75 mg BID, multiple dose, Cmax,22,norm given): 25.8 (17.2) nmol/L/mg
- AUC0–24,norm ([1]; young, 75 mg BID, single dose): 160 (13.7) nmol·h/L/mg
- Cmax,norm ([1]; young, 75 mg BID, single dose): 11.8 (8.72) nmol/L/mg
- AUCτ,ss,norm ([1]; young, 75 mg QD, multiple dose): 220 (29.6) nmol·h/L/mg
- Cmax,ss,norm ([1]; young, 75 mg QD, multiple dose): 13.6 (23.1) nmol/L/mg
- AUC0–24,norm ([1]; young, 75 mg QD, single dose): 95.6 (17.9) nmol·h/L/mg
- Cmax,norm ([1]; young, 75 mg QD, single dose): 6.01 (17.9) nmol/L/mg
- AUC0–tz, adjusted gMean ratio evening/morning (90% CI) ([2]; 25 mg single dose): 120 (107–135) %
- AUC0–∞, adjusted gMean ratio evening/morning (90% CI) ([2]; 25 mg single dose): 118 (104–134) %
- Cmax, adjusted gMean ratio evening/morning (90% CI) ([2]; 25 mg single dose): 115 (98.1–136) %
- higher gMean Cmax, evening compared with morning administration ([2]; 25 mg single dose, 90% CI 98.1–136): 15%
- higher AUC0–tz, evening compared with morning administration ([2]; 25 mg single dose, 90% CI 107–135): 20%
- AUC0–tz, adjusted gMean ([2]; 25 mg single evening dose, fasted): 8.41 µM·h
- higher exposure, evening compared with morning ([2]; 25-mg tablet): 15–20%
- AUC(0-t) ([2]; human, plasma, oral, 25 mg): 7 µM·h
- Tmax ([2]; human, plasma, oral, 25 mg): 4.5 h
- AUC(0-inf) ([2]; human, plasma, oral, 25 mg, AUC0–∞, adjusted gMean, 25 mg single morning dose, fasted): 8.77 µM·h
- Cmax ([2]; human, plasma, oral, 25 mg, Cmax, adjusted gMean, 25 mg single morning dose, fasted): 241 nM
- gMean ratio (light fed:light fasted) steady-state AUC (Effect of food intake): 105.2%
- gMean ratio (light fed:light fasted) steady-state Cmax (Effect of food intake): 106.8%
- gMean ratio (light fasted:fasted) steady-state AUC (Effect of food intake; elderly subjects): 104.5%
- gMean ratio (light fasted:fasted) steady-state Cmax (Effect of food intake; elderly subjects): 108.3%
- gMean ratio (light fed:fasted) steady-state AUC (Effect of food intake; young subjects): 114.0%
- gMean ratio (light fed:fasted) steady-state Cmax (Effect of food intake; young subjects): 123.2%
- increase in steady-state AUC, light fed compared with fasted (Effect of food intake; [6]): 14%
- increase in steady-state Cmax, light fed compared with fasted (Effect of food intake; [6]): 23%
- Cmax (Effect of food intake; healthy elderly subjects, fasted): 611 nM
- Cmax (Effect of food intake; healthy elderly subjects, light fasted): 662 nM
- Cmax (Effect of food intake; healthy young subjects, fasted): 574 nM
- Cmax (Effect of food intake; healthy young subjects, fed (light fed)): 707 nM
- intrinsic solubility (Intrinsic solubility): low intrinsic solubility
- Adjusted gMean ratio Cmax, tablet fasted vs. oral solution fasted ([3]; 90% CI 45.1–55.4): 50.0%
- Adjusted gMean ratio AUC0–tz, tablet fasted vs. oral solution fasted ([3]; 90% CI 74.0–87.6): 80.5%
- Adjusted gMean ratio AUC0–tz, tablet fed vs. strongly fasted ([3]; high-fat/high-calorie breakfast ~ 1000 kcal, 90% CI 115.7–137.0): 125.9%
- Adjusted gMean ratio Cmax, tablet fed vs. strongly fasted ([3]; high-fat/high-calorie breakfast ~ 1000 kcal, 90% CI 128.3–157.4): 142.1%
- increase in AUC, high-fat/high-calorie meal vs. fasted ([3]; single dose 25 mg tablet): 26%
- increase in Cmax, high-fat/high-calorie meal vs. fasted ([3]; single dose 25 mg tablet): 42%
- median time to maximum plasma concentration ([3]; single doses 0.5–150 mg, oral solution, young healthy male volunteers): ~ 45 min
- tolerability of single doses ([3]; single doses up to 100 mg, oral solution, young healthy male volunteers): generally well tolerated
